hERG protect: shields human hERG channel from block by proarrhythmic agents. CHO-hERG, FluxOR thallium flux, dofetilide IC70 present. Q12809. activation (rescue from dofetilide block), less the hit threshold, % at 10 µM. AID 1511. hit rate 0.51% among 310,000;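 active means activation above the mean of controls blocked by dofetilide plus 5 SD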;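 further: thallium influx through hERG after potassium depolarization seen as dye fluorescence rise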
KCNQ1 act: potentiators or activators of human KCNQ1 potassium channel; P51787; B-score at 10 µM; CHO-K1 KCNQ1, thallium flux FluxOR fluorescence; active compounds read high; hit rate 0.35% among 310,000;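 active means fluorescence ratio B-score, a plate-corrected score, at least three library SD, with initial intensity B-score within 5 SD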
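Schedule – 37 °C overnight plating, 90-min dark dye load, 20-min compound pretreatment · System – stable KCNQ1 CHO-K1 line · Probe or stimulus – thallium- and potassium-containing depolarizing buffer · Measured by – kinetic FluxOR fluorescence, 10 s baseline plus 110 s post-stimulus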
KCNK9 inh: inhibitors of human KCNK9 two-pore domain potassium channel. Q9NPC2. HEK293 KCNK9, FluxOR thallium flux fluorescence; active compounds read low. B-score at 10 µM. hit rate 1.2% among 310,000;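 active means ratio B-score over 3 SD below the library mean, with starting fluorescence within 5 SD of its mean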;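 further: negative B-score means less thallium flux so channel inhibition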
KCNK3 inh: human KCNK3 channel inhibition, primary screen; O14649; CHO-KCNK3 thallium flux, FluxOR fluorescence; active compounds read low; B-score at 10 µM; hit rate 0.84% among 340,000; AID 602410;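 active means B-score under library mean minus 4 SD, starting fluorescence ratio at most library mean plus 5 SD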;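 further: more negative B-score means stronger inhibition of thallium flux through KCNK3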
KCNQ1 inh: human KCNQ1 channel inhibition; P51787; CHO-K1 KCNQ1, FluxOR thallium flux fluorescence; active compounds read high; B-score at 10 µM; hit rate 1.3% among 310,000; AID 2642;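 active means compounds whose thallium flux B-score, printed positive for inhibition, exceeds three library SD while starting fluorescence stays within three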;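 further: channel opened by potassium depolarization with thallium stimulus after 20 min compound exposure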
KCNK9 block conf: human KCNK9 inhibitor confirmation | shares compounds with KCNK9 inh | inhibition, % at 10 µM | hit rate 43% among 4,900 | HEK293 KCNK9 cells, FluxOR thallium flux fluorescence | AID 492992;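 active means thallium signal inhibited by more than 5 SD of the compound-free buffer control wells, on both duplicate plates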;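 further: 0% = assay buffer control wells without compound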
Kir2-1 spec: tests whether KCNK9 modulators also affect mouse Kir2.1 | shares compounds with KCNK9 inh | Kir2.1 cells, FluxOR thallium flux fluorescence | inhibition, % at 10 µM | hit rate 4% among 4,900;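 active means thallium signal drop more than 5 SD beyond the mean of the no-compound control wells, seen in both duplicate plates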;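 further: signal is fluorescence rise after thallium addition divided by baseline fluorescence; plate controls were assay buffer only for no effect and full block by chlorpromazine control for full effect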
HEK293 Tl ctr: second check of KCNK9 modulator effects in non-induced HEK293 cells; shares compounds with KCNK9 inh; FluxOR thallium flux; inhibition, % at 10 µM; hit rate 40% among 4,900; AID 492997;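 active means thallium signal drop beyond 5 SD of the untreated control mean, on both duplicate plates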;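 further: plate controls were buffer only IC0 wells for no effect and SID17386958 at its maximal inhibitory level for full effect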
KCNK3 inh conf: human KCNK3 channel inhibition, confirmation assay; AID 651638; ratio percent of control, % at 10 µM; hit rate 99% among 2,400; shares compounds with KCNK3 inh; CHO-KCNK3 thallium flux, FluxOR fluorescence; 0% buffer, 100% carvedilol maximal block;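 active means ratio percent of control, averaged over triplicates, above buffer control mean plus 5 SD, cut at about 64% in these data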;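 further: ratio is the fluorescence rise from min to max over baseline after thallium stimulus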
KCNK3 noninduced: counter-screen for KCNK3 inhibitors: effect in non-induced cells | non-induced KCNK3 parental cells, FluxOR thallium flux; active compounds read low | thallium flux ratio (lower = more inhibition) at 10 µM | AID 651747 | shares compounds with KCNK3 inh | hit rate 40% among 2,400;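 active means thallium flux ratio, averaged over three wells, more than 5 SD below the buffer control mean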;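 further: host cells are CHO cells without KCNK3 induction; ratio is peak minus trough fluorescence over baseline then normalized to buffer controls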
* hit, by the source's call; i = inactive; · = no result given. Sampled rows, rich in hits. Any-hit rate of the full collection: about 3.1%.

SMILES	hERG protect	KCNQ1 act	KCNK9 inh	KCNK3 inh	KCNQ1 inh	KCNK9 block conf	Kir2-1 spec	HEK293 Tl ctr	KCNK3 inh conf	KCNK3 noninduced
c1ccc(N2CCN(c3ncnc4sc5c(c34)CCC5)CC2)cc1	-6.0	i	-14.7*	i	i	45.5%*	i	44.5%*	118.7*	0.146*
C/C(=C\c1ccccc1)C(=O)N1CCN(c2cccc(C(F)(F)F)c2)CC1	-9.6	i	i	i	i	i	i	i	·	·
CCOC(=O)C1CCN(C(=O)COC(=O)c2ccc(=O)n(Cc3ccccc3)n2)CC1	-17.6	i	i	i	i	·	·	·	·	·
CCOC(=O)c1cccc(NC(=O)CSc2nnnn2C)c1	-12.1	i	i	i	i	·	·	·	·	·
CCC(C(=O)O/N=C(\N)c1cccc(C)c1)c1ccccc1 (stereo unspecified)	-13.2	i	-9.31*	-14.6*	i	34.5%*	i	23.5%*	127.0*	0.151*
Cc1cccc(NS(=O)(=O)c2ccc(C)c(C(=O)NCC(c3cccs3)N3CCOCC3)c2)c1 (stereo unspecified)	·	·	·	i	·	·	·	·	·	·
O=C(CCS(=O)(=O)c1ccccc1)NCc1ccccc1	-9.5	i	i	i	i	·	·	·	·	·
COc1cccc2cc(CC(=O)c3cc(C)ccc3C)c(=O)oc12	-7.8	i	i	-9.62*	i	·	·	·	82.0*	i
CC(=O)N(C)C1=C(O)c2ccccc2C(=O)C1=O	-8.5	i	i	i	i	·	·	·	·	·
CN(C)S(=O)(=O)c1ccc(Cl)c(NC(=O)CSc2nnnn2-c2ccc(O)cc2)c1	-2.0	i	-12.5*	-9.02*	i	50.5%*	i	27.5%*	95.7*	i
Cc1cc2c(Nc3ccc(O)cc3)ncnc2s1	-3.7	i	i	i	i	·	·	·	·	·
Cc1cc(/C=N/NC(=O)c2cccs2)c(C)n1-c1ccccc1	-9.9	i	-10*	-10.2*	i	43.0%*	i	i	118.3*	0.139*
O=C(NC(Cc1ccccc1)C(=O)O)/C(=C/c1ccc([N+](=O)[O-])cc1)NC(=O)c1ccco1 (stereo unspecified)	-7.7	i	i	i	i	·	·	·	·	·
O=C(c1cc(COc2c(F)cccc2F)on1)N1CCC(c2ccncc2)CC1	-17.9	i	i	i	i	·	·	·	·	·
O=C(N/N=C/c1cccnc1)c1ccccc1OCc1ccc(Br)cc1	-13.9	i	-10.8*	-10.9*	i	29.5%*	i	i	115.3*	0.157*
Cc1cc(C(=O)COC(=O)c2ccc(Br)o2)c(C)n1Cc1ccco1	-8.3	i	i	·	i	i	i	i	·	·
O=C(Nc1nc(-c2ccccc2)cs1)c1ccco1	-11.8	i	i	i	i	·	·	·	·	·
CCc1ccc(NC(=O)C2CCCN2c2nn3c(=O)cc(C)nc3s2)cc1 (stereo unspecified)	-3.0	i	i	i	i	·	·	·	·	·
CCCNC(C)(C)COC(=O)c1ccccc1	·	·	·	i	·	·	·	·	·	·
Cc1ccc(N2C(=O)c3ccccc3C2Nc2ccc(S(=O)(=O)N3CCCCC3)cc2)nc1 (stereo unspecified)	-3.9	i	-11.1*	-10.5*	i	i	i	30.0%*	120.7*	0.151*
COc1ccccc1N1C(=O)C2CCC(c3ccccc3)CC2C1=O (stereo unspecified)	-12.2	i	i	i	i	·	·	·	·	·
Cc1ccc(C(=O)NC(=S)Nc2ccccc2N2CCOCC2)cc1C	-5.6	i	i	i	i	·	·	·	·	·
O=C(C1CC1)N(Cc1ccco1)c1nc(-c2ccccc2)cs1	-10.2	i	-11.8*	-9.55*	i	30.5%*	i	49.0%*	109.3*	i
Cc1ccc(Cl)cc1N1CCN(S(=O)(=O)c2cccc(S(=O)(=O)N3CCCC3)c2)CC1	-6.8	i	-10.2*	-11*	i	49.0%*	i	32.0%*	·	·
COc1cccc(C(=O)C2CCCN(Cc3cccn3-c3ccccn3)C2)c1 (stereo unspecified)	-22.6	i	i	i	i	·	·	·	·	·
SMILES	hERG protect	KCNQ1 act	KCNK9 inh	KCNK3 inh	KCNQ1 inh	KCNK9 block conf	Kir2-1 spec	HEK293 Tl ctr	KCNK3 inh conf	KCNK3 noninduced
O=S(=O)(NC1CCCCC1N1CCN(c2cccc(Cl)c2)CC1)c1ccccc1 (stereo unspecified)	-9.4	i	-13.4*	-10.3*	i	57.0%*	i	41.5%*	107.3*	i
COc1cc2nc(SCc3c(C)noc3C)n(CCC3=CCCCC3)c(=O)c2cc1OC	-6.0	i	-14*	-10.3*	i	28.5%*	32.0%*	31.5%*	125.3*	0.14*
Cc1cccc(NC(=O)C2C(c3ccccc3)C2(Cl)Cl)c1 (stereo unspecified)	-11.5	i	i	i	i	i	i	i	·	·
Cc1ccc(C(C)C)c(OCCN2CCc3ccccc3C2)c1	-0.3	i	i	-9.7*	i	i	i	i	127.3*	i
CN(C)S(=O)(=O)N1CCC(Oc2cccc(C(=O)NC3CCOC3)c2)CC1 (stereo unspecified)	-3.2	i	i	i	i	·	·	·	·	·
CC(C)(C)Nc1nc(Nc2ccc([N+](=O)[O-])cc2)nc(NC(C)(C)C)n1	-10.7	i	-13*	-11.1*	8*	46.0%*	i	34.5%*	128.0*	0.131*
CCN(C(=O)COC(=O)CCOc1ccc(C(C)(C)C)cc1)c1c(N)n(Cc2ccccc2)c(=O)[nH]c1=O	·	·	·	i	·	·	·	·	·	·
Cc1ccc(NCCCn2ccc(NC(=O)OCc3ccccc3)nc2=O)cc1C	·	·	·	i	·	·	·	·	·	·
CC1CC(C)CN(S(=O)(=O)c2ccc3c(c2)CC(C)N3C(=O)C2CCC2)C1 (stereo unspecified)	-7.5	i	i	i	i	i	i	i	·	·
O=C(N/N=C/c1ccc(N2CCOCC2)cc1)c1ccccc1OCCOc1ccccc1	-7.2	i	-11.9*	-11.4*	7*	30.0%*	i	26.0%*	101.3*	i
CN(Cc1cnccn1)Cc1cn(Cc2ccccc2)nc1-c1ccc2c(c1)OCO2	-16.4	i	i	i	i	i	i	i	·	·

Bioassay records from PubChem.
